ChEMBL document CHEMBL1148825, “Beta- and gamma-di- and tripeptides as potential substrates for the oligopeptide transporter hPepT1” (J Med Chem, 2007)
Calls of active or inactive are those of the source. No cut-off for these calls is given here. Square brackets hold non-standard residues; d marks the D form. Peptide text beside a SMILES is read from it. Sar = CNCC(=O)O

Columns and labels:
[1] = Apparent permeability from apical to basolateral side of human Caco-2 cells in presence of 5 mM GlySar; type: ADME, cell-based; conditions: Caco-2, with GlySar 5 mM
[2] = Apparent permeability from apical to basolateral side of human Caco-2 cells; type: ADME, cell-based
Outline: (§1)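 Caco-2 monolayers (passage 94-100) on polycarbonate inserts, differentiated 24 ± 1 days. Transport in HBSS with pH gradient: apical pH 6.0 (10 mM MES), basolateral pH 7.4 (25 mM HEPES), 0.5% DMSO final. Samples taken at intervals, replaced with HBSS + 0.5% DMSO. Papp = dQ/dt × 1/(A × c0), from steady-state flux; n = 3-4.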

[3] = Apparent permeability from basolateral to apical side of human Caco-2 cells; type: ADME, cell-based; outline: as §1
[4] = target: T1, Solute carrier family 15 member 1 (Homo sapiens) (UniProt P46059); assay: Inhibition of [3H]GlySar uptake at human PepT1 in Caco-2 cells; type: cell-based
T1 sequence (whole entry): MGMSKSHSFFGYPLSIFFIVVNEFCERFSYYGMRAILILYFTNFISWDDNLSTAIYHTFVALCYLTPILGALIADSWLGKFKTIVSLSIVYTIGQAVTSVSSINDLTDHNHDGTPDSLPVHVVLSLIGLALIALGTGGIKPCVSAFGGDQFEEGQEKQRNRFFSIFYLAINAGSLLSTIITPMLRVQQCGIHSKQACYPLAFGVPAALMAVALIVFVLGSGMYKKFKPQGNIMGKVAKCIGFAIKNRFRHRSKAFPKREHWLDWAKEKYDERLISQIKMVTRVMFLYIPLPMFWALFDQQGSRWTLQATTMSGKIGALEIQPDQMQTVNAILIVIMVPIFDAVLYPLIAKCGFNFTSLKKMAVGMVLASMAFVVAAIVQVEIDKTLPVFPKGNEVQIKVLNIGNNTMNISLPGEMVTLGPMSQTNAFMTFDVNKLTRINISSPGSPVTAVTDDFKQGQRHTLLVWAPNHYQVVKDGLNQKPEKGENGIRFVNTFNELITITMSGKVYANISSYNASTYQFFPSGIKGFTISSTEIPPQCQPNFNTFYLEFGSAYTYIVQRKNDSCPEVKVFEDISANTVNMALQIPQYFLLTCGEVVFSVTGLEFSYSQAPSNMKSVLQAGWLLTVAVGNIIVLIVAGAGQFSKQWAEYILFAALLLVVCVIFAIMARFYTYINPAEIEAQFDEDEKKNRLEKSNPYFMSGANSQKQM
Outline: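 Uptake into differentiated Caco-2 monolayers under apical pH 6.0/basolateral pH 7.4 HBSS. 5 min incubation with 1 µCi/mL [3H]GlySar (250 nM), with or without 4 mM test compound in the apical donor chamber. Stopped by removing solution and three ice-cold HBSS washes. Monolayer radioactivity counted relative to control; SD, n = 3, significance at p < 0.05.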

[5] = Apparent permeability across human Caco-2 cells; type: ADME, cell-based
Outline: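 Caco-2 monolayers (passage 94-100) on 0.4 µm polycarbonate inserts, seeded 4.4 × 10^5 cells per cm2, differentiated 24 ± 1 days. Transport in HBSS with 0.5% DMSO, apical pH 6.0 (10 mM MES), basolateral pH 7.4 (25 mM HEPES); P-gp runs at pH 7.4. Both directions sampled over time. Papp = dQ/dt × 1/(A × c0); n = 3-4.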

[6] = Apparent permeability from apical to basolateral side of human Caco-2 cells at pH 7.4 after 180 mins; type: ADME, cell-based; conditions: Caco-2, pH 7.4
Outline: (§2)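 Caco-2 monolayers (passage 94-100, differentiated 24 ± 1 days on inserts). Transport in HBSS at pH 7.4 on both sides, 0.5% DMSO final, over 180 min. Run with and without P-gp inhibitor GF120918 at 2 µM. Samples taken at intervals. Papp from steady-state flux divided by filter area and initial donor concentration.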

[7] = Apparent permeability from basolateral to apical side of human Caco-2 cells at pH 7.4 after 180 mins; type: ADME, cell-based; conditions: Caco-2, pH 7.4; outline: as §2

Papp A→B [1]	Papp A→B [2]	Papp B→A [3]	Activity [4]	Papp A→B at 3 h [6]	Papp B→A at 3 h [7]	SMILES	Papp [5]
0.291 ×10⁻⁶ cm/s	0.613 ×10⁻⁶ cm/s	0.129 ×10⁻⁶ cm/s	Active			CC(C)C[C@@H](CC(=O)O)NC(=O)C[C@H](C)N	
0.039 ×10⁻⁶ cm/s	0.049 ×10⁻⁶ cm/s	0.061 ×10⁻⁶ cm/s	Active			C[C@H](N)CC(=O)N[C@@H](CCCCN)CC(=O)N[C@H](CC(=O)O)Cc1ccccc1	
0.031 ×10⁻⁶ cm/s	0.037 ×10⁻⁶ cm/s	0.071 ×10⁻⁶ cm/s	Active			NCCCC[C@@H](CC(=O)N[C@H](CC(=O)O)Cc1ccccc1)NC(=O)C[C@@H](N)CO	
0.045 ×10⁻⁶ cm/s	0.072 ×10⁻⁶ cm/s	0.075 ×10⁻⁶ cm/s	Active			NCCCC[C@H](N)CC(=O)N[C@H](CC(=O)O)Cc1ccccc1	
	0.037 ×10⁻⁶ cm/s	0.078 ×10⁻⁶ cm/s	Active	0.044 ×10⁻⁶ cm/s	0.051 ×10⁻⁶ cm/s	C[C@H](N)CC(=O)N[C@@H](CCCCN)CC(=O)O	
0.028 ×10⁻⁶ cm/s	0.033 ×10⁻⁶ cm/s	0.097 ×10⁻⁶ cm/s	Active	0.021 ×10⁻⁶ cm/s	0.115 ×10⁻⁶ cm/s	CCC[C@@H](C[C@H](C)NC(=O)[C@H](C)C[C@@H](NC(=O)[C@@H](Cc1ccccc1)C[C@@H](C)N)C(C)C)C(=O)O	

Continued, molecule first:

SMILES	Papp A→B [1]	Papp A→B [2]	Papp B→A [3]	Activity [4]	Papp A→B at 3 h [6]	Papp B→A at 3 h [7]	Papp [5]
CC(C)C[C@H](CCNC(=O)[C@H](C)CCNC(=O)[C@@H](CCN)C(C)C)C(=O)O	0.026 ×10⁻⁶ cm/s	0.034 ×10⁻⁶ cm/s	0.094 ×10⁻⁶ cm/s	inactive			
CN(CC(=O)O)C(=O)CN [GLYCYLSARCOSINE] (H-Gly-[Sar]-OH)							11 ×10⁻⁶ cm/s
CC(C)[C@H](N)CC(=S)N[C@@H](C)CC(=O)O	0.393 ×10⁻⁶ cm/s	0.754 ×10⁻⁶ cm/s	0.124 ×10⁻⁶ cm/s	Active			
CC(C)C[C@@H](CC(=O)O)NC(=O)[C@@H](C)CN	0.055 ×10⁻⁶ cm/s	0.095 ×10⁻⁶ cm/s	0.084 ×10⁻⁶ cm/s	Active			
C[C@@H](CC(=O)O)NC(=O)C[C@H](C)NC(=O)C[C@@H](N)CO	0.043 ×10⁻⁶ cm/s	0.044 ×10⁻⁶ cm/s		inactive			
CC(C)C[C@@H](CNC(=O)[C@@H](C)CNC(=O)[C@H](CN)C(C)C)C(=O)O	0.023 ×10⁻⁶ cm/s	0.024 ×10⁻⁶ cm/s	0.071 ×10⁻⁶ cm/s	Active			
